Source: ChEMBL document CHEMBL5678799 (Biochem J, 2009)
The source made the active and inactive calls. No cut-off for these calls is given here.

Legend:
[1] = target: Vascular endothelial growth factor receptor 1 (Homo sapiens) (UniProt P17948); assay: Inhibition of recombinant human N-terminal GST-tagged VEGFR1 (784 to 1338 residues) expressed in baculovirus infected Sf21 cells assessed as remaining activity at 10 uM using KKKSPGEYVNIEFG as substrate incubated for 30 mins in presence of [gamma-33P]ATP by filter binding assay relative to control
Vascular endothelial growth factor receptor 1 (Homo sapiens), sequence (P17948 whole entry, the tested form may be a part): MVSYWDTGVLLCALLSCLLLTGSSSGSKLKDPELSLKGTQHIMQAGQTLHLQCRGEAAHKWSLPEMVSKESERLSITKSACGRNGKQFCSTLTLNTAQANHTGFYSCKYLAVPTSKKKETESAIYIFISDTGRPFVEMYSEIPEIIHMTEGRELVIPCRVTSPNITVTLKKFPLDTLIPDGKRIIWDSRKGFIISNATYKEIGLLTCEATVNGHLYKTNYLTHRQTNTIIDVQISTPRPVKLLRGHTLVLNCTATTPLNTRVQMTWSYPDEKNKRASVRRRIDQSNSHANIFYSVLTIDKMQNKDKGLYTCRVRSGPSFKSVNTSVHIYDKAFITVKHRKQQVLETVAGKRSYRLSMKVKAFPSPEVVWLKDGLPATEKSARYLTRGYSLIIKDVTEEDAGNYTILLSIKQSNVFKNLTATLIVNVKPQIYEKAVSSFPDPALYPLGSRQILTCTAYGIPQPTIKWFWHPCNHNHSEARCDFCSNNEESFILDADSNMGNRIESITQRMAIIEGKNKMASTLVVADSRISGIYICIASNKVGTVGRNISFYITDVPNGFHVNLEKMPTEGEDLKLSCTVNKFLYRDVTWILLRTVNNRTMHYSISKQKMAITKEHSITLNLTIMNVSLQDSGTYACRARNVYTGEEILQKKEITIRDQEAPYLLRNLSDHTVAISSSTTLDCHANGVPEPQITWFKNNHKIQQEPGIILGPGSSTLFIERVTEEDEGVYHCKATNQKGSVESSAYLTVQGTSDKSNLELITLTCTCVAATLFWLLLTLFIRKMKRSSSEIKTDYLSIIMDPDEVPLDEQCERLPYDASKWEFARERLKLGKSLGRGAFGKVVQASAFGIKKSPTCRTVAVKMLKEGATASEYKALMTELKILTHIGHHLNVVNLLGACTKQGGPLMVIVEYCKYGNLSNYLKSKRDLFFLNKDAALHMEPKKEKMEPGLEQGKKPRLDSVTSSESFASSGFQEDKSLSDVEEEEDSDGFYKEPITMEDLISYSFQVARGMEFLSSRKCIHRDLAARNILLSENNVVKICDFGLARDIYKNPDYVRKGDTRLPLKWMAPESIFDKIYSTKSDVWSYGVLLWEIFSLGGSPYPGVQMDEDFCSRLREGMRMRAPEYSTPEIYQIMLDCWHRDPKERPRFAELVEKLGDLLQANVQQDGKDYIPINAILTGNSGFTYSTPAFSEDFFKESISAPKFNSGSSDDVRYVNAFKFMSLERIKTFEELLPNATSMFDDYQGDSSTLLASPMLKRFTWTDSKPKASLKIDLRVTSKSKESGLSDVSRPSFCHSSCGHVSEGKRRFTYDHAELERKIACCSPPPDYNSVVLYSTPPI
How it was run: (§1)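 Panel assays were run for 30 min at 21 °C, within the linear range for time and enzyme. […] Results are percent activity remaining relative to compound-free control, averaged from triplicate ± S.D.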

[2] = target: Casein kinase II subunit alpha (Homo sapiens) (UniProt P68400); assay: Inhibition of recombinant human N-terminal His6-tagged CK2alpha1 (2 to 391 residues) expressed in Escherichia coli assessed as remaining activity at 10 uM using RRRDDDSDDD as substrate incubated for 30 mins in presence of [gamma-33P]ATP by filter binding method relative to control
Casein kinase II subunit alpha (Homo sapiens), sequence (P68400 whole entry, looked up, the tested form may be a part): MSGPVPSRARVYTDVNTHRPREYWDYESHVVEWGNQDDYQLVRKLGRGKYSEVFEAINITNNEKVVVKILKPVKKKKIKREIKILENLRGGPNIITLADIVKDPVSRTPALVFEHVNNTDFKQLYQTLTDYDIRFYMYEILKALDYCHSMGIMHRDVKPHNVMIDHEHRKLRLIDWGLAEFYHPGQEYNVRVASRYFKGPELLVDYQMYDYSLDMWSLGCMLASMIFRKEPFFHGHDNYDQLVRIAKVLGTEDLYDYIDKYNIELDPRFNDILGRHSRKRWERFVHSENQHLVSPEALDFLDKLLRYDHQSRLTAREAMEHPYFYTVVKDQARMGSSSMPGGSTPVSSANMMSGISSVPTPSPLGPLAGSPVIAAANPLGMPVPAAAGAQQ
How it was run: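 Radiometric panel assay run robotically at 21 °C for 30 min, linear in time and enzyme. […] Activity is expressed as percentage of the compound-omitted control, averaged from triplicates ± S.D.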

[3] = target: Mitogen-activated protein kinase; ERK1/ERK2 (Homo sapiens) (UniProt P27361+P28482); assay: Inhibition of ERK1/2 in serum starved/PMA-stimulated HEK293 cells assessed as reduction in ERK1/2 phosphorylation at T202/Y204 residues at 1 uM incubated for 30 mins by immunoblot analysis; type: cell-based
Mitogen-activated protein kinase; ERK1/ERK2 (Homo sapiens), sequence (P27361 whole entry, looked up, the tested form may be a part): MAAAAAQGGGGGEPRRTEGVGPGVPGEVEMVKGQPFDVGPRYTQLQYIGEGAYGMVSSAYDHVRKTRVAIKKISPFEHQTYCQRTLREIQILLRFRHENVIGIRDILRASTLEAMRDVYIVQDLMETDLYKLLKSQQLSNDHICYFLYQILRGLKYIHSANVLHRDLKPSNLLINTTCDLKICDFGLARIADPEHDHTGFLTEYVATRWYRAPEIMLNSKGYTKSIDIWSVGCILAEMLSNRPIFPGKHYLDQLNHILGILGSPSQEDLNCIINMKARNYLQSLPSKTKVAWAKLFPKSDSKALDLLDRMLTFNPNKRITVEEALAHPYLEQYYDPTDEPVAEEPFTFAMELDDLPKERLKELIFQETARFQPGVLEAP
Mitogen-activated protein kinase; ERK1/ERK2 (Homo sapiens), sequence (P28482 whole entry, looked up, the tested form may be a part): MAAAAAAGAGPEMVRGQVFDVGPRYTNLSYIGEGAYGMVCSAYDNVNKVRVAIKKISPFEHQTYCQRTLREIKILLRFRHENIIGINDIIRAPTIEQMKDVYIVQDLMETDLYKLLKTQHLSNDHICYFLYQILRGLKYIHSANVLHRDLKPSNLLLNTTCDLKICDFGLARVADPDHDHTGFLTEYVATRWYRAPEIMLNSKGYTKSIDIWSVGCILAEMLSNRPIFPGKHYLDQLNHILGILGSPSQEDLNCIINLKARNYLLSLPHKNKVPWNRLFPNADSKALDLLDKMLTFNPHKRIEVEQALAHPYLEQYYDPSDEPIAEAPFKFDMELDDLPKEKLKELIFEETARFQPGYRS

[4] = target: Inhibitor of nuclear factor kappa-B kinase subunit beta (Homo sapiens) (UniProt O14920); assay: Inhibition of recombinant human N-terminal His6-tagged IKKbeta (1 to 736 residues) expressed in baculovirus infected Sf21 cells assessed as remaining activity at 1 uM using LDDRHDSGLDSMKDEEY as substrate incubated for 30 mins in presence of [gamma-33P]ATP by filter binding method relative to control
Inhibitor of nuclear factor kappa-B kinase subunit beta (Homo sapiens), sequence (O14920 whole entry, the tested form may be a part): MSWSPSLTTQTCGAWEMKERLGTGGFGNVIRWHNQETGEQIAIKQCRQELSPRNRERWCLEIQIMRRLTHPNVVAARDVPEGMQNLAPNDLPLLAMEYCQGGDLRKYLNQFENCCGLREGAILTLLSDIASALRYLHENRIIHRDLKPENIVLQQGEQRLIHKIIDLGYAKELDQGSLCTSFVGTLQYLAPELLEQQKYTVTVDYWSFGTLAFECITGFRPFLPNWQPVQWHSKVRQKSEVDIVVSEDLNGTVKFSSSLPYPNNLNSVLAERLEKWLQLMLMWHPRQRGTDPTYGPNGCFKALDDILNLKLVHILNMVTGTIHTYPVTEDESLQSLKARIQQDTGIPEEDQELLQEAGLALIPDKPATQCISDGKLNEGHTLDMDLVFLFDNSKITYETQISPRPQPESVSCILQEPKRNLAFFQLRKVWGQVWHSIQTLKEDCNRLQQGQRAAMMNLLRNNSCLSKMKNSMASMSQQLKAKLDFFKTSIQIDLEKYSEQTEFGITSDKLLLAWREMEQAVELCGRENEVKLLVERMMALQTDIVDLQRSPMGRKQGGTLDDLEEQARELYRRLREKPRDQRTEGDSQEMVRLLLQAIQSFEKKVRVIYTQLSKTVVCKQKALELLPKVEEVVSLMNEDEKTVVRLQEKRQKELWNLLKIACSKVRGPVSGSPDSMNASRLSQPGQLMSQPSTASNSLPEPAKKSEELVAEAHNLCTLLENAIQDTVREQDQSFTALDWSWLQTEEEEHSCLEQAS
How it was run: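 Profiling-centre panel assay performed robotically at 21 °C for 30 min, linear with time and enzyme. […] Values are percent of compound-free control activity, the mean of triplicates ± S.D.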

[5] = target: cAMP-dependent protein kinase catalytic subunit alpha (Homo sapiens) (UniProt P17612); assay: Inhibition of recombinant human N-terminal GST-tagged PKAalpha (2 to 351 residues) expressed in Escherichia coli assessed as remaining activity at 10 uM using Kemptide as substrate incubated for 30 mins in presence of [gamma-33P]ATP by filter binding method relative to control; how it was run: as §1
[6] = target: Insulin receptor-related protein (Homo sapiens) (UniProt P14616); assay: Inhibition of recombinant human N-terminal His6-tagged IRR (944 to 1236 residues) expressed in baculovirus infected Sf21 cells assessed as remaining activity at 10 uM using MBP as substrate incubated for 30 mins in presence of [gamma-33P]ATP by filter binding method relative to control
[7] = target: Calcium/calmodulin-dependent protein kinase kinase 2 (Homo sapiens) (UniProt Q96RR4); assay: Inhibition of recombinant human N-terminal GST-tagged CAMKKbeta (1 to 541 residues) expressed in Escherichia coli assessed as remaining activity at 1 uM using DGEFLRTSCGSPNYAARRR as substrate incubated for 30 mins in presence of [gamma-33P]ATP by filter binding method relative to control
Calcium/calmodulin-dependent protein kinase kinase 2 (Homo sapiens), sequence (Q96RR4 2-588 limits assumed): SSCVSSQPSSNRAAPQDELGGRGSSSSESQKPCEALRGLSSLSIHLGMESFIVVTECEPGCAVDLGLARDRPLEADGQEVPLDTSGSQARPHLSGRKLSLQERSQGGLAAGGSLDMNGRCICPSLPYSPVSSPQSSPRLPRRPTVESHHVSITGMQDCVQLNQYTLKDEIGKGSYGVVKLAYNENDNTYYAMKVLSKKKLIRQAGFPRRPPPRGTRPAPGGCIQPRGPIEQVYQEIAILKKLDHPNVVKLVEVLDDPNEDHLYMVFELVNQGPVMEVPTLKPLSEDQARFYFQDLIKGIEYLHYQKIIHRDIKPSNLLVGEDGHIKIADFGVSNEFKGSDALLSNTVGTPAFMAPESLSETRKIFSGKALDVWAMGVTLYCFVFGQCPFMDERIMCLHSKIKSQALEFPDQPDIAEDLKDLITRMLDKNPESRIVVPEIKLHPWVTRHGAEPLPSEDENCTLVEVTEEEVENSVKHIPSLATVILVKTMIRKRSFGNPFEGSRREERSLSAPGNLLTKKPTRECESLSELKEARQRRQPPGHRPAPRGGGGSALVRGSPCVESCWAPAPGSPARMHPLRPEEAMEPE
How it was run: (§2)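 Robotic radiometric panel assay, 30 min at room temperature (21 °C), with 10 mM magnesium acetate. […] Compound at 1 or 10 µM. Residual activity expressed relative to compound-free control; triplicate average ± S.D.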

mTORC1 (Homo sapiens) [8] = target: T1, mTORC1 (Homo sapiens) (UniProt P42345+Q8N122+Q9BVC4); conditions: HEK293, dose 300.0 nM, time 30.0 min
[9] = target: Protein kinase C alpha type (Homo sapiens) (UniProt P17252); assay: Inhibition of recombinant human N-terminal His6-tagged PKCalpha (1 to 672 residues) expressed in baculovirus infected Sf21 cells assessed as remaining activity at 10 uM using Histone H1 as substrate incubated for 30 mins in presence of [gamma-33P]ATP by filter binding method relative to control
[10] = target: MAP kinase-activated protein kinase 5 (Homo sapiens) (UniProt Q8IW41); assay: Inhibition of recombinant human His6-tagged PRAK (1 to 471 residues) expressed in baculovirus infected Sf21 cells assessed as remaining activity at 1 uM using phosphorylase b peptide as substrate incubated for 30 mins in presence of [gamma-33P]ATP by filter binding method relative to control; how it was run: as §2
[11] = target: Dual specificity tyrosine-phosphorylation-regulated kinase 1A (Homo sapiens) (UniProt Q13627); assay: Inhibition of recombinant human N-terminal GST-tagged DYRK1A (1 to 502 residues) expressed in Escherichia coli assessed as remaining activity at 10 uM using KKISGRLSPIMTEQ as substrate incubated for 30 mins in presence of [gamma-33P]ATP by filter binding method relative to control
How it was run: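 Run robotically for 30 min at 21 °C under linear conditions. Compound at 1 or 10 µM. Percentage activity remaining versus control without compound, triplicate mean ± S.D.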

[12] = target: Mitogen-activated protein kinase 14 (Homo sapiens) (UniProt Q16539); assay: Inhibition of recombinant human N-terminal GST-tagged P38alpha (1 to 360 residues) expressed in Escherichia coli assessed as remaining activity at 1 uM using MBP as substrate incubated for 30 mins in presence of [gamma-33P]ATP by filter binding method relative to control
Mitogen-activated protein kinase 14 (Homo sapiens), sequence (Q16539 whole entry, the tested form may be a part): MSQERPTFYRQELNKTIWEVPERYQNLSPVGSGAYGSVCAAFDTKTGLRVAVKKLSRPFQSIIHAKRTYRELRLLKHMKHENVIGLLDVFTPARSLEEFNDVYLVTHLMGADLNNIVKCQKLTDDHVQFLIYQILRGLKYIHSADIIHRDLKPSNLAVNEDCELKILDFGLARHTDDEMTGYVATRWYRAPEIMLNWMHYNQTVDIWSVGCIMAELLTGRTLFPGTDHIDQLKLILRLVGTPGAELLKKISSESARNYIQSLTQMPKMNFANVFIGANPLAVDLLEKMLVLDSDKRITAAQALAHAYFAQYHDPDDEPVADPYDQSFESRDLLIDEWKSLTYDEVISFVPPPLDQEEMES
How it was run: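 Incubation was 30 min at room temperature (21 °C) under conditions linear with time and enzyme amount. Activity is reported as percent of control lacking compound, triplicate mean ± S.D.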

mTORC1 (Homo sapiens) [13] = target: T1, mTORC1 (Homo sapiens); conditions: HEK293, dose 30.0 nM, time 30.0 min
[14] = target: MAP kinase-activated protein kinase 2 (Homo sapiens) (UniProt P49137); assay: Inhibition of recombinant human N-terminal GST/C-terminal Myc-tagged MAPKAPK2 (46 to 400 residues) expressed in Escherichia coli assessed as remaining activity at 10 uM using KKLNRTLSVA as substrate incubated for 30 mins in presence of [gamma-33P]ATP by filter binding method relative to control
How it was run: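 Incubations ran robotically for 30 min at room temperature (21 °C) under linear conditions. Results are percent activity remaining versus controls without compound, as the mean of triplicates ± S.D.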

[15] = target: 3-phosphoinositide-dependent protein kinase 1 (Homo sapiens) (UniProt O15530); assay: Inhibition of recombinant human His6-tagged PDK1 (52 to 556 residues) expressed in baculovirus infected Sf21 cells assessed as remaining activity at 1 uM using PDKtide as substrate incubated for 30 mins in presence of [gamma-33P]ATP by filter binding method relative to control; how it was run: as §2
3-phosphoinositide-dependent protein kinase 1 (Homo sapiens), sequence (O15530 whole entry, the tested form may be a part): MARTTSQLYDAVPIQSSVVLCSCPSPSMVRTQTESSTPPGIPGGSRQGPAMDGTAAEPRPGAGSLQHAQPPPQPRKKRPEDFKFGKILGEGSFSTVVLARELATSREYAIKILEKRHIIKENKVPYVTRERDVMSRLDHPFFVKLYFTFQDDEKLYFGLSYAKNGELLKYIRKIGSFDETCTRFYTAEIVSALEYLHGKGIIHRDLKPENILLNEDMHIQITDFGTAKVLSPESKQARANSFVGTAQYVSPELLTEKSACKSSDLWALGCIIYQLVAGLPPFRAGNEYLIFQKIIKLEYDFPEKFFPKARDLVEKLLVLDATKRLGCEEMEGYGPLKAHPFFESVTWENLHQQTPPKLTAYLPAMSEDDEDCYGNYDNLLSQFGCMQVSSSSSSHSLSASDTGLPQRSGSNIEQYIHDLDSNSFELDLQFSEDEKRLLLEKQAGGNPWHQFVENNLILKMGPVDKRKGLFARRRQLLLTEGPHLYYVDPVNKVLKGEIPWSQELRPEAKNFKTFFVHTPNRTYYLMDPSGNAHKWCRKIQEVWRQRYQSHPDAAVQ

mTORC2 (Homo sapiens) = mTORC2 (Homo sapiens) (UniProt P42345+Q6R327+Q9BVC4+Q9BPZ7); conditions: HEK293, dose 30-1000 nM, time 30.0 min

## COc1ccc(-c2ccc3c(N4CCOCC4)nc(N4C[C@@H](C)O[C@@H](C)C4)nc3n2)cc1CO [Ku-0063794]
[1]
  Activity: 92%
[2]
  Activity: 85%
[3]
  inhibition: inactive
[4]
  Activity: 104%
[5]
  Activity: 85%
[6]
  Activity: 71%
[7]
  Activity: 108%
mTORC1 (Homo sapiens) [8]
  inhibition: 90%
[9]
  Activity: 86%
[10]
  Activity: 67%
[11]
  Activity: 80%
[12]
  Activity: 101%
mTORC1 (Homo sapiens) [13]
  inhibition: 50%
[14]
  Activity: 81%
[15]
  Activity: 89%
mTORC2 (Homo sapiens)
  inhibition: Dose-Dependent Effect
